In publication PMC7610841 (Nature, 2020):
Entries after “also recorded” stand apart in the source; their conditions may differ.

Key:
[1] = Lipid binding of furin-site mutant vs wild-type Dlp^core; details: furin sites destroyed: K398Q, K399A, R402Q, R438Q, R441A
[2] = tested on: GFP-Wingless; assay: In vivo trapping of GFP-Wingless at the surface of wing imaginal disc cells; design: species or system Drosophila; details: overexpressed with ptc-Gal4 in wing imaginal discs
Method in brief: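 GFP-Wingless knock-in wing discs with V5-tagged human GPC4, GPC6, GPC3 or GPC5 driven by ptc-Gal4, crossed at 25°C. Surface capture of GFP-Wingless imaged by confocal microscopy after immunostaining with Alexa-conjugated secondaries and DAPI mounting. Three independent repeats.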

[3] = tested on: Distal-less; details: overexpressed; ref [13],[14]; cited from earlier work
[4] = tested on: GFP-Wingless[S239A]; assay: In vivo trapping of GFP-Wingless[S239A] at the surface of imaginal disc cells; design: species or system Drosophila; details: glypican overexpressed with ptc-Gal4 in imaginal discs
[5] = tested on: senseless; details: overexpressed; ref [13],[14]; cited from earlier work
[6] = tested on: Wingless; details: ref [13],[14]; cited from earlier work
[7] = tested on: GFP-Wingless; assay: Solubilisation of GFP-Wingless in serum-free S2 cell medium; type: cell-based, Drosophila; details: conditioned medium from S2 cells expressing Dlp^ΔGPI-V5 added to S2 cells expressing GFP-Wingless, 12hrs, concentrated 20-fold, Western blot
[8] = tested on: GFP-Wingless; assay: Colocalisation with morphotrap-enriched GFP-Wingless in wing discs; type: in vivo, Drosophila; details: n=4 (Dlp^ΔGPI-V5), n=13 (ApoL), n=10 (Hrs)
Method in brief: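 For ApoL and Hrs, morphotrap is driven by dpp-Gal4 and the endogenous proteins are immunostained. For Dlp ΔGPI-V5, morphotrap is driven by dpp-LexA and Dlp by wg-Gal4, limited to 24 h with Gal80ts (18°C rearing, 29°C shift). Confocal imaging; colocalisation scored where domains intersect; SD; three repeats.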

[9] = tested on: GFP-Wingless; details: culture medium, literature; ref [6],[22]; cited from earlier work

B1: furin mutant form: Dlp^core form where both furin sites were destroyed (protein)
chain: DQFSPNCSAVTHIFQARGIDAIEIPQKPSNERVLRYCESPSVGTCCTYNMETRMAMQSRQQLEGHTKDQISRMSGILGSKATKFKDIFTALLKESRTQFNSMFIRTYGVIYERNSYVFSDLFKELETYFANGRVDLLEVMDKFFNTLYQKMFTVLNTQYTFDENYMRCVSEHMKELKPFGDVPDKLSVQIKRSFVATRTYGQALTTASEVAKKVLNVRLNADCTGALTKMQHCGACKGYTEKPCTNYCVNVIKGCLHYQHEFDSEWENFAMAMDKVAERLLGSFNIVMVVEPLNIKISEAIMNFQDSGQDITNRVFQGCGRPKLQAMKQSISPKLQGVQILNARSPVEADTLDIDETLDEAIVLQERAAAEPGSQETSAQQSQEQGVGKSGNGGGGGGGNNRRQQQRRKQQQQRRKQQNNRDDNDDDDNESGGGREPILDRIVRDIRQRVKDYKKFWSNLPHSVCSNEDIASSSDVDGMCWNGHTIDRYMHSITTEHGSNPEFTGNPASTKQTAQMASQLSHLKNAIVHLRNAYNGQDVEWSEQ
modifications: left off: Twin-Strep, C-terminal, cleaved
For B1, the “lipid binding behaviour vs wild-type form” value [1] was “No difference in lipid binding behaviour”.

B2: Dlp: Drosophila glypican Dally-like protein (protein)
chain: PQVAALAAPNPAGGVAGSSIIDQFSPNCSAVTHIFQARGIDAIEIPQKPSNERVLRYCESPSVGTCCTYNMETRMAMQSRQQLEGHTKDQISRMSGILGSKATKFKDIFTALLKESRTQFNSMFIRTYGVIYERNSYVFSDLFKELETYFANGRVDLLEVMDKFFNTLYQKMFTVLNTQYTFDENYMRCVSEHMKELKPFGDVPDKLSVQIKRSFVATRTYGQALTTASEVAKKVLNVRLNADCTGALTKMQHCGACKGYTEKPCTNYCVNVIKGCLHYQHEFDSEWENFAMAMDKVAERLLGSFNIVMVVEPLNIKISEAIMNFQDSGQDITNRVFQGCGRPKLKKMKRSISPKLQGVQILNARSPVEADTLDIDETLDEAIVLRERRAAEPGSQETSAQQSQEQGVGKSGNGGGGGGGNNRRQQQRRKQQQQRRKQQNNRDDNDDDDNESGGGREPILDRIVRDIRQRVKDYKKFWSNLPHSVCSNEDIASSSDVDGMCWNGHTIDRYMHSITTEHGSNPEFTGNPASTKQTAQMASQLSHLKNAIVHLRNAYNGQDVEWSEQEELPYAGSGAGSGSGSEDDEDDDEGSGLGPFEPSHKPDVERPSVDADNDDDEDAGGRGHMPTHTSRPTSGVDDKNPLIHTTHFDQDHNDLDEDHRQLDEDEDTDAG
modifications: left off: HA, end not stated, kept
In the case of B2, the “trapping of GFP-Wingless at the cell surface” value [2] is given as “duly trapped endogenous-level GFP-Wingless; also recorded: captures GFP-Wingless”, the “biphasic activity in wing imaginal discs: distal-less” value [3] is given as “extending the range of the low target gene distal-less” and the “trapping of GFP-Wingless[S239A] (unlipidated)” value [4] is given as “did not detectably trap; also recorded: not GFP-Wingless[S239A]”. For the same molecule, the “biphasic activity in wing imaginal discs: senseless” value [5] was “inhibiting the high target gene senseless”.

B3: Dlp^ΔGPI: secreted form of Dlp lacking its membrane anchor, amino acids 53-723 (protein)
chain: B2 chain
modifications: left off: V5, C-terminal, kept
In the case of B3, the “binding to Wingless” value [6] is listed as “known to bind Wingless”, the “solubilisation of GFP-Wingless, added conditioned medium” value [7] is listed as “A similar effect was seen” and the “solubilisation of GFP-Wingless, added conditioned medium” value ([7]; listed as Dlp^ΔGPI-V5) is listed as “stabilises GFP-Wingless in solution”. The “colocalisation with morphotrap-enriched GFP-Wingless” value [8] was “colocalizes”.

B4: Afamin: lipid-binding protein (protein, UniProt P43652 22-599, looked up)
Afamin: LPTQPRDIENFNSTQKFIEDNIEYITIIAFAQYVQEATFEEMEKLVKDMVEYKDRCMADKTLPECSKLPNNVLQEKICAMEGLPQKHNFSHCCSKVDAQRRLCFFYNKKSDVGFLPPFPTLDPEEKCQAYESNRESLLNHFLYEVARRNPFVFAPTLLTVAVHFEEVAKSCCEEQNKVNCLQTRAIPVTQYLKAFSSYQKHVCGALLKFGTKVVHFIYIAILSQKFPKIEFKELISLVEDVSSNYDGCCEGDVVQCIRDTSKVMNHICSKQDSISSKIKECCEKKIPERGQCIINSNKDDRPKDLSLREGKFTDSENVCQERDADPDTFFAKFTFEYSRRHPDLSIPELLRIVQIYKDLLRNCCNTENPPGCYRYAEDKFNETTEKSLKMVQQECKHFQNLGKDGLKYHYLIRLTKIAPQLSTEELVSLGEKMVTAFTTCCTLSEEFACVDNLADLVFGELCGVNENRTINPAVDHCCKTNFAFRRPCFESLKADKTYVPPPFSQDLFTFHADMCQSQNEELQRKTDRFLVNLVKLKHELTDEELQSLFTNFANVVDKCCKAESPEVCFNEESPKIGN
In the case of B4, the “release of soluble Wnt on addition of lipid-binding protein” value [9] is given as “enables the release of soluble Wnt”.
